Laboratory results taken from ChEMBL document CHEMBL2176900, “Design and synthesis of a novel series of bicyclic heterocycles as potent γ-secretase modulators” (J Med Chem, 2012).
Values after ≈ are worked out from the molar mass of the structure shown.

What was measured:
[1] = Plasma concentration in Sprague-Dawley rat at 10 mg/kg, po at 25 hrs by LC-MS/MS analysis; format: ADME, organism-based; parameters: dose 10 mg/kg, route oral
Outline: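 Overnight-fasted male Sprague-Dawley rats (180–220 g) were given 10 mg/kg by gastric intubation of a 5 mg/mL suspension in 0.5% methocellulose. Blood was collected after decapitation at 2, 4, 7 and 25 h under isoflurane anaesthesia. Plasma compound was measured as in the mouse assay, n = 5.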

[2] = Plasma concentration in CD1 mouse at 30 mg/kg, po at 24 hrs by LC-MS/MS analysis; format: ADME, organism-based; parameters: dose 30 mg/kg, route oral
Outline: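 Mice received a single 10 or 30 mg/kg oral dose. Plasma was sampled at several time points up to 48 h, with EDTA plasma obtained by centrifugation at 1900g, 10 min, 4 °C. Compound was quantified by LC-MS/MS, n = 4.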

[3] = tested on: Brain; assay: Drug uptake in CD1 mouse brain at 10 mg/kg, po at 24 hrs by LC-MS/MS analysis; format: ADME, organism-based; parameters: dose 10 mg/kg, route oral; conditions: in vivo, BLD = below limit of detection
Outline: (§1)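 Overnight-fasted male CD1 mice received one oral dose (10 or 30 mg/kg) in 20% Captisol. After sacrifice, the left brain hemisphere was stored at −18 °C. Compound level was quantified by a qualified LC-MS/MS method, alongside EDTA plasma spun at 1900g, 4 °C. n = 4 per time point.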

[4] = Oral bioavailability in CD1 Swiss mouse at 10 mg/kg; format: ADME, organism-based; conditions: in vivo
[5] = Thermodynamic solubility in fasted state simulated intestinal fluid; format: physicochemical; conditions: read-out: Therm_solubility
Outline: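 Thermodynamic solubility was measured in pH 4.0 and pH 7.4 buffers, 0.01 N HCl, and fasted-state and fed-state simulated intestinal fluids (FaSSIF, FeSSIF). Results are in […].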

[6] = Genotoxicity against human TK6 cells by GreenScreen HC test; format: toxicity, cell-based
[7] = Drug uptake in CD1 mouse brain at 30 mg/kg, po at 4 hrs by LC-MS/MS analysis; format: ADME, organism-based; parameters: dose 30 mg/kg, route oral; conditions: read-out: Drug uptake; outline: as §1

COc1nc(Nc2cccc3c2nc(-c2ccc(F)cc2)n3C)ccc1-n1cnc(C)c1
concentration at 25 h [1]: 20 nM | concentration at 24 h [2]: 310 nM | Drug uptake [3]: BLD | bioavailability [4]: 100% | solubility thermodynamic [5]: 3 µg/mL (≈ 7 µM) | Activity [6]: Non-toxic | concentration at 4 h [7]: 21900 nM
